Laboratory results reported in ChEMBL document CHEMBL1641579, “Synthesis and biological evaluation of 7-substituted-1-(3-bromophenylamino)isoquinoline-4-carbonitriles as inhibitors of myosin light chain kinase and epidermal growth factor receptor” (Bioorg Med Chem, 2011).

Legend:
Format in all cases: functional
[1] = tested on: NCI-H1666; experiment: Growth inhibition of human NCI-H1666 cells assessed as ATP level after 96 hrs by CellTiter-Glo assay; settings: NCI-H1666, 96 h
In short: (§1)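 NSCLC lines maintained as in earlier work and authenticated by mutational analysis and SNP arrays. Cells were plated in 384-well format and allowed 24 h before compound addition as 10 threefold serial dilutions (DMSO stocks). After 96 h, viability was read as cellular ATP by CellTiter-Glo. GI50 was fitted with an R package.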

[2] = tested on: NCI-H520; experiment: Growth inhibition of human NCI-H520 cells assessed as ATP level after 96 hrs by CellTiter-Glo assay; settings: NCI-H520, 96 h
[3] = Growth inhibition of human H3255 cells assessed as ATP level after 96 hrs by CellTiter-Glo assay; settings: NCI-H3255, 96 h; in short: as §1
[4] = Growth inhibition of human HCC193 cells assessed as ATP level after 96 hrs by CellTiter-Glo assay; settings: HCC193, 96 h; in short: as §1
[5] = tested on: NCI-H157; experiment: Growth inhibition of human NCI-H157 cells assessed as ATP level after 96 hrs by CellTiter-Glo assay; settings: NCI-H157, 96 h; in short: as §1
[6] = Growth inhibition of human NCI-H1568 cells assessed as ATP level after 96 hrs by CellTiter-Glo assay; settings: NCI-H1568, 96 h; in short: as §1
[7] = Growth inhibition of human HCC1833 cells assessed as ATP level after 96 hrs by CellTiter-Glo assay; in short: as §1
[8] = tested on: Calu-1; experiment: Growth inhibition of human Calu1 cells assessed as ATP level after 96 hrs by CellTiter-Glo assay; settings: Calu-1, 96 h; in short: as §1
[9] = tested on: Calu-6; experiment: Growth inhibition of human Calu6 cells assessed as ATP level after 96 hrs by CellTiter-Glo assay; settings: Calu-6, 96 h; in short: as §1
[10] = tested on: SK-LU-1; experiment: Growth inhibition of human SKLU1 cells assessed as ATP level after 96 hrs by CellTiter-Glo assay; settings: SK-LU-1, 96 h
[11] = tested on: NCI-H2087; experiment: Growth inhibition of human NCI-H2087 cells assessed as ATP level after 96 hrs by CellTiter-Glo assay; settings: NCI-H2087, 96 h
[12] = tested on: A-427; experiment: Growth inhibition of human A427 cells assessed as ATP level after 96 hrs by CellTiter-Glo assay; settings: A-427, 96 h; in short: as §1
[13] = tested on: NCI-H1734; experiment: Growth inhibition of human NCI-H1734 cells assessed as ATP level after 96 hrs by CellTiter-Glo assay; settings: NCI-H1734, 96 h; in short: as §1
[14] = tested on: NCI-H661; experiment: Growth inhibition of human NCI-H661 cells assessed as ATP level after 96 hrs by CellTiter-Glo assay; settings: NCI-H661, 96 h
[15] = tested on: DV-90; experiment: Growth inhibition of human DV90 cells assessed as ATP level after 96 hrs by CellTiter-Glo assay; settings: DV-90, 96 h; in short: as §1
[16] = Growth inhibition of human H820 cells assessed as ATP level after 96 hrs by CellTiter-Glo assay; settings: NCI-H820, 96 h; in short: as §1
[17] = tested on: NCI-H322M; experiment: Growth inhibition of human NCI-H322M cells assessed as ATP level after 96 hrs by CellTiter-Glo assay
[18] = tested on: NCI-H647; experiment: Growth inhibition of human NCI-H647 cells assessed as ATP level after 96 hrs by CellTiter-Glo assay; settings: NCI-H647, 96 h
[19] = Growth inhibition of human HCC827 cells assessed as ATP level after 96 hrs by CellTiter-Glo assay; settings: HCC827, 96 h; in short: as §1
[20] = tested on: NCI-H1648; experiment: Growth inhibition of human NCI-H1648 cells assessed as ATP level after 96 hrs by CellTiter-Glo assay; settings: NCI-H1648, 96 h; in short: as §1
[21] = Growth inhibition of human HCC364 cells assessed as ATP level after 96 hrs by CellTiter-Glo assay; settings: HCC364, 96 h; in short: as §1
[22] = Growth inhibition of human HCC2450 cells assessed as ATP level after 96 hrs by CellTiter-Glo assay; in short: as §1
[23] = tested on: NCI-H1792; experiment: Growth inhibition of human NCI-H1792 cells assessed as ATP level after 96 hrs by CellTiter-Glo assay; settings: NCI-H1792, 96 h
In short: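 NSCLC lines maintained as previously described, authenticated by mutational analysis and SNP arrays. Cells seeded and incubated 24 h, then given compound (DMSO stocks) as 10 threefold serial dilutions. Viability read after 96 h as cellular ATP content (CellTiter-Glo). GI50 derived by curve fitting of half-maximal inhibition.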

[24] = Growth inhibition of human COLO699 cells assessed as ATP level after 96 hrs by CellTiter-Glo assay; settings: COLO 699, 96 h; in short: as §1
[25] = tested on: EKVX; experiment: Growth inhibition of human EKVX cells assessed as ATP level after 96 hrs by CellTiter-Glo assay; in short: as §1
[26] = Growth inhibition of human LouNH91 cells assessed as ATP level after 96 hrs by CellTiter-Glo assay; settings: LOU-NH91, 96 h; in short: as §1
[27] = tested on: NCI-H2052; experiment: Growth inhibition of human NCI-H2052 cells assessed as ATP level after 96 hrs by CellTiter-Glo assay; settings: NCI-H2052, 96 h
[28] = Growth inhibition of human HCC95 cells assessed as ATP level after 96 hrs by CellTiter-Glo assay; settings: HCC95, 96 h; in short: as §1
[29] = tested on: NCI-H2228; experiment: Growth inhibition of human NCI-H2228 cells assessed as ATP level after 96 hrs by CellTiter-Glo assay; settings: NCI-H2228, 96 h
[30] = tested on: HOP-62; experiment: Growth inhibition of human HOP62 cells assessed as ATP level after 96 hrs by CellTiter-Glo assay; settings: HOP-62, 96 h; in short: as §1
[31] = Growth inhibition of human HCC4006 cells assessed as ATP level after 96 hrs by CellTiter-Glo assay; settings: HCC4006, 96 h; in short: as §1
[32] = tested on: NCI-H358; experiment: Growth inhibition of human NCI-H358 cells assessed as ATP level after 96 hrs by CellTiter-Glo assay; settings: NCI-H358, 96 h
[33] = Growth inhibition of human HCC15 cells assessed as ATP level after 96 hrs by CellTiter-Glo assay; settings: HCC15, 96 h; in short: as §1
[34] = Growth inhibition of human HCC366 cells assessed as ATP level after 96 hrs by CellTiter-Glo assay; settings: HCC366, 96 h; in short: as §1
[35] = tested on: NCI-H1563; experiment: Growth inhibition of human NCI-H1563 cells assessed as ATP level after 96 hrs by CellTiter-Glo assay; settings: NCI-H1563, 96 h; in short: as §1
[36] = tested on: NCI-H2030; experiment: Growth inhibition of human NCI-H2030 cells assessed as ATP level after 96 hrs by CellTiter-Glo assay; settings: NCI-H2030, 96 h
[37] = Growth inhibition of human HCC44 cells assessed as ATP level after 96 hrs by CellTiter-Glo assay; settings: HCC44, 96 h; in short: as §1
[38] = Growth inhibition of human NCI-H2882 cells assessed as ATP level after 96 hrs by CellTiter-Glo assay; settings: NCI-H2882, 96 h

## CN(C)C/C=C/C(=O)Nc1ccc2c(C#N)cnc(Nc3cccc(Br)c3)c2c1
[1]
  GI50: 28.8 µM
[2]
  GI50: 16 µM
[3]
  GI50: 4.32 µM
[4]
  GI50: 15.3 µM
[5]
  GI50: 12 µM
[6]
  GI50: 30.9 µM
[7]
  GI50: 16.8 µM
[8]
  GI50: 19.7 µM
[9]
  GI50: 16.4 µM
[10]
  GI50: 16.6 µM
[11]
  GI50: 17 µM
[12]
  GI50: 15.8 µM
[13]
  GI50: 24.3 µM
[14]
  GI50: 14 µM
[15]
  GI50: 18.4 µM
[16]
  GI50: 12.9 µM
[17]
  GI50: 21.4 µM
[18]
  GI50: 26.3 µM
[19]
  GI50: 14.3 µM
[20]
  GI50: 21.1 µM
[21]
  GI50: 21.9 µM
[22]
  GI50: 22.9 µM
[23]
  GI50: 26.3 µM
[24]
  GI50: 15.3 µM
[25]
  GI50: 14.5 µM
[26]
  GI50: 15.7 µM
[27]
  GI50: 21.6 µM
[28]
  GI50: 13.3 µM
[29]
  GI50: 21.9 µM
[30]
  GI50: 26.9 µM
[31]
  GI50: 13.3 µM
[32]
  GI50: 14.5 µM
[33]
  GI50: 19.3 µM
[34]
  GI50: 16.6 µM
[35]
  GI50: 30.9 µM
[36]
  GI50: 34.3 µM
[37]
  GI50: 23.7 µM
[38]
  GI50: 23.7 µM
